Laboratory results reported in ChEMBL document CHEMBL3596134 (J Med Chem, 2015).

Legend:
[1] = Oral bioavailability in guinea pig at 30 mg/kg; assay type: ADME, organism-based, Cavia porcellus; conditions: in vivo
[2] = Oral bioavailability in guinea pig at 10 mg/kg; assay type: ADME, organism-based, Cavia porcellus; conditions: in vivo
Outline: (§1)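 Single iv and oral dosing in rat, guinea pig or dog; iv and po given as solutions in wellsolve/H2O 1/9 with NaOH (2 equiv). Animals fasted before oral dosing; noncrossover design, n = 3. Plasma protein-precipitated with acetonitrile/ethanol (70/30) and assayed by HPLC/MS/MS with negative-ion ionization. Noncompartmental analysis; F from mean po AUC over mean iv AUC.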

[3] = Oral bioavailability in rat at 10 mg/kg; assay type: ADME, organism-based; conditions: in vivo; outline: as §1
[4] = Half life in rat at 1 mg/kg, iv; assay type: ADME, organism-based; conditions: in vivo; outline: as §1
[5] = Ratio of drug level in lung to plasma in guinea pig measured over 24 hrs; assay type: ADME, Cavia porcellus; conditions: lung and plasma
Outline: (§2)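 Guinea pigs were dosed orally. Lungs were homogenized in saline, digested in 2 mol/L NaOH at 60 °C for 3 h, diluted 50-fold in PBS, and assayed for protein by BCA. Drug in lung was quantified by HPLC/MS/MS (negative-ion) after ethanol precipitation and expressed as ng/g protein. Plasma was assayed after acetonitrile/ethanol precipitation. Kp is the lung:plasma concentration ratio.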

[6] = Oral bioavailability in dog at 1 mg/kg; assay type: ADME, organism-based, Canis lupus familiaris; conditions: in vivo; outline: as §1
[7] = Half life in dog at 1 mg/kg, iv; assay type: ADME, organism-based, Canis lupus familiaris; conditions: in vivo; outline: as §1
[8] = Plasma concentration in guinea pig measured over 24 hrs; assay type: ADME, Cavia porcellus
Outline: (§3)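 Lungs homogenized in saline; homogenate digested in 2 mol/L NaOH at 60 °C for 3 h, then diluted 50-fold in PBS. Protein measured by BCA. Compound measured by negative-ion HPLC/MS/MS after ethanol precipitation and expressed as ng/g protein. Plasma and lung values given as mean with SD, n = 4.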

[9] = Stability of the compound in ambient light; assay type: physicochemical
[10] = Clearance in dog at 1 mg/kg, iv; assay type: ADME, organism-based, Canis lupus familiaris; conditions: in vivo; outline: as §1
[11] = Clearance in rat at 1 mg/kg, iv; assay type: ADME, organism-based; conditions: in vivo; outline: as §1
[12] = (§4) AUC in dog at 1 mg/kg, po; assay type: ADME, organism-based, Canis lupus familiaris; conditions: in vivo; outline: as §1
[13] = Volume of distribution at steady state in rat at 1 mg/kg, iv and 3 mg/kg, po; assay type: ADME, organism-based; conditions: in vivo, read-out: Vdss
Outline: (§5)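 Single iv and oral doses were given as solutions in wellsolve/H2O 1/9 with 2 equiv NaOH. Animals were fasted before oral dosing, in a noncrossover design with n = 3. Plasma was protein-precipitated with acetonitrile/ethanol 70/30 and analysed by HPLC/MS/MS (negative-ion Turbo IonSpray). Parameters were derived by noncompartmental analysis and reported as mean ± SD.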

[14] = Volume of distribution at steady state in dog at 1 mg/kg, iv and 1 mg/kg, po; assay type: ADME, organism-based, Canis lupus familiaris; conditions: in vivo, read-out: Vdss; outline: as §5
[15] = Volume of distribution at steady state in guinea pig at 1 mg/kg, iv and 10 mg/kg, po; assay type: ADME, organism-based, Cavia porcellus; conditions: in vivo, read-out: Vdss
[16] = AUC in guinea pig at 10 mg/kg, po; assay type: ADME, organism-based, Cavia porcellus; conditions: in vivo; outline: as §1
[17] = Drug uptake in lung of guinea pig measured over 24 hrs; assay type: ADME, tissue-based, Cavia porcellus; conditions: read-out: Drug uptake; outline: as §3
[18] = Half life in guinea pig at 1 mg/kg, iv; assay type: ADME, organism-based, Cavia porcellus; conditions: in vivo; outline: as §1
[19] = AUC in rat at 3 mg/kg, po; assay type: ADME, organism-based; conditions: in vivo; outline: as §1
[20] = Clearance in guinea pig at 1 mg/kg, iv; assay type: ADME, organism-based, Cavia porcellus; conditions: in vivo; outline: as §1
[21] = Oral bioavailability in rat at 3 mg/kg; assay type: ADME, organism-based; conditions: in vivo; outline: as §1
[22] = Stability of the compound in NaOH/DME/EtOH/H2O at 50 degC measured for 24 hrs; assay type: physicochemical
Outline: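 Compound was held in 1 mol/L NaOH in DME/EtOH/H2O at 50 °C for 24 h and checked for degradation.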

[23] = AUC in guinea pig at 0.2 mg/kg, iv and 1 mg/kg, po administered as cassette dosing; assay type: ADME, organism-based, Cavia porcellus; conditions: in vivo
[24] = Oral bioavailability in guinea pig at 1 mg/kg administered as cassette dosing; assay type: ADME, organism-based, Cavia porcellus; conditions: in vivo
Outline: (§6)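 Guinea pig cassette dosing of five compounds per solution, 0.2 mg/kg iv and 1 mg/kg po. Vehicle wellsolve/H2O 5/95 with NaOH (1.2 equiv). Animals fasted before oral dosing; noncrossover design, n = 3. Plasma protein-precipitated with acetonitrile/ethanol (70/30) and assayed by negative-ion HPLC/MS/MS. Noncompartmental analysis; F from mean AUCs.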

[25] = Stability of the compound in H2SO4/DME/H2O at 50 degC measured for 24 hrs; assay type: physicochemical
Outline: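 Compound was held in 1 mol/L H2SO4 in DME/H2O at 50 °C for 24 h and checked for degradation.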

[26] = Drug uptake in lung of guinea pig at 3 mg/kg, po measured over 7 days; assay type: ADME, organism-based, Cavia porcellus; conditions: read-out: Drug uptake; outline: as §3
[27] = Cmax in rat at 1 mg/kg, po; assay type: ADME, organism-based; set-up: dose 1 mg/kg, route oral; conditions: in vivo; outline: as §1
[28] = Clearance in rat at 0.2 mg/kg, iv and 1 mg/kg, po administered as cassette dosing; assay type: ADME, organism-based; conditions: in vivo
[29] = Volume of distribution at steady state in rat at 1 mg/kg, iv and 1 mg/kg, po; assay type: ADME, organism-based; conditions: in vivo, read-out: Vdss; outline: as §5
[30] = Ratio of drug level in lung to plasma in guinea pig at 0.3 mg/kg, po measured over 7 days; assay type: ADME, organism-based, Cavia porcellus; conditions: lung and plasma; outline: as §2
[31] = tested on: Canis familiaris; assay: as §4; assay type: ADME, organism-based, Canis lupus familiaris; conditions: in vivo; outline: as §1
[32] = Oral bioavailability in rat at 1 mg/kg; assay type: ADME, organism-based; conditions: in vivo; outline: as §1
[33] = tested on: Canis familiaris; assay: Oral bioavailability in dog at 1 mg/kg administered as cassette dosing; assay type: ADME, organism-based, Canis lupus familiaris; conditions: in vivo
[34] = AUC in guinea pig at 1 mg/kg, po administered as cassette dosing; assay type: ADME, organism-based, Cavia porcellus; conditions: in vivo
[35] = Clearance in rat at 1 mg/kg, iv and 1 mg/kg, po; assay type: ADME, organism-based; conditions: in vivo; outline: as §1
[36] = Plasma concentration in guinea pig at 3 mg/kg, po measured over 7 days; assay type: ADME, organism-based, Cavia porcellus; outline: as §3
[37] = Plasma concentration in guinea pig at 0.3 mg/kg, po measured over 7 days; assay type: ADME, organism-based, Cavia porcellus; outline: as §3
[38] = Volume of distribution at steady state in rat at 0.2 mg/kg, iv and 1 mg/kg, po administered as cassette dosing; assay type: ADME, organism-based; conditions: in vivo, read-out: Vdss
[39] = Cmax in dog at 1 mg/kg, po; assay type: ADME, organism-based, Canis lupus familiaris; set-up: dose 1 mg/kg, route oral; conditions: in vivo; outline: as §1
[40] = Drug uptake in lung of guinea pig at 0.3 mg/kg, po measured over 7 days; assay type: ADME, organism-based, Cavia porcellus; conditions: read-out: Drug uptake; outline: as §3
[41] = Ratio of drug level in lung to plasma in guinea pig at 3 mg/kg, po measured over 7 days; assay type: ADME, organism-based, Cavia porcellus; conditions: lung and plasma; outline: as §2
[42] = AUC in rat at 1 mg/kg, po; assay type: ADME, organism-based; conditions: in vivo; outline: as §1
[43] = Half life in guinea pig at 0.2 mg/kg, iv administered as cassette dosing; assay type: ADME, organism-based, Cavia porcellus; conditions: in vivo; outline: as §6
[44] = Cmax in guinea pig at 1 mg/kg, po administered as cassette dosing; assay type: ADME, organism-based, Cavia porcellus; set-up: dose 1 mg/kg, route oral; conditions: in vivo; outline: as §6

`O=C(O)CCCN1CC(C(=O)O)Oc2c(NC(=O)c3ccc(OCCCCc4ccccc4)cc3)cccc21` (stereo not drawn) gave a bioavailability [1] of 2.8%.
Molecule `O=C(O)CCCn1cc(CC(=O)O)c2c(/C=C/c3ccc(OCCCCOc4ccccc4)cc3)cccc21` has a bioavailability [2] of 26%.
With `O=C(O)CCCc1cn(CC(=O)O)c2c(/C=C/c3ccc(OCCCCOc4ccccc4)cc3)cccc12` the bioavailability [3] was 66% and the bioavailability [2] was 12%.
With `Cc1c(Cl)cccc1CCCCOc1ccc(/C=C/c2cccc3c(CCCC(=O)O)c(C)n(CC(=O)O)c23)cc1` the half-life [4] was 8.9 h, the Kp at 24 h [5] was 15 and the bioavailability [6] was 21%. The half-life [7] was 4.7 h, the concentration at 24 h [8] was 16 ng/mL and the Stability [9] was “Unstable”. It also gave a clearance [10] of 5.5 mL/min/kg, a clearance [11] of 1.1 mL/min/kg and an AUC [12] of 650 ng·h/mL. For the same molecule, the Vd [13] was 0.3 L/kg, the Vd [14] was 0.38 L/kg and the Vd [15] was 0.23 L/kg. The AUC [16] was 10000 ng·h/mL, the concentration at 24 h [17] was 253 ng/g and the half-life [18] was 5.3 h. It also gave a bioavailability [2] of 11%, an AUC [19] of 39000 ng·h/mL and a clearance [20] of 1.8 mL/min/kg. It also gave a bioavailability [21] of 56%.
In the case of `Cc1c(Cl)cccc1CCCCOc1ccc(C#Cc2cccc3c(CCCC(=O)O)c(C)n(CCCC(=O)O)c23)cc1`, the Stability [22] is reported as “Stable”, the AUC [23] is reported as 10500 ng·h/mL and the Stability [9] is reported as “Stable”. The bioavailability [24] was 66% and the Stability [25] was “Stable”.
With `Cc1c(Cl)cccc1CCCCOc1ccc(C#Cc2ccc(F)c3c(CCCC(=O)O)c(C)n(CCCC(=O)O)c23)cc1` the AUC [23] was 3400 ng·h/mL and the bioavailability [24] was 52%.
Work on `Cc1c(F)cccc1CCCCOc1ccc(C#Cc2ccc(F)c3c(CCCC(=O)O)c(C)n(CCCC(=O)O)c23)cc1` yielded a concentration at 168 h [26] of 573 ng/g, a half-life [4] of 9.6 h and a Cmax [27] of 1190 ng/mL. For the same molecule, the half-life [7] was 7.6 h, the clearance [28] was 1.1 mL/min/kg and the Vd [29] was 0.24 L/kg. It also gave a Kp at 168 h [30] of 30, an AUC [31] of 28200 ng·h/mL and a Vd [14] of 0.14 L/kg. The bioavailability [32] was 35%, the F [33] was 51% and the bioavailability [24] was 56%. For the same molecule, the AUC [34] was 8510 ng·h/mL, the clearance [35] was 0.68 mL/min/kg and the concentration at 168 h [36] was 83 ng/mL. For the same molecule, the concentration at 168 h [37] was 8.7 ng/mL, the Vd [38] was 0.31 L/kg and the Cmax [39] was 3690 ng/mL. The concentration at 168 h [40] was 267 ng/g, the Kp at 168 h [41] was 8 and the AUC [42] was 9330 ng·h/mL. For the same molecule, the half-life [43] was 7.1 h and the Cmax [44] was 1010 ng/mL.
